# Source: PubChem BioAssay
# The list is not random: actives were taken first. Their share in the collection is about 2.7%.
# Yeast life ext: yeast lifespan extension; S. cerevisiae growth with nicotinamide, OD615; deaD strain in restrictive glucose medium; inhibition of the nicotinamide effect, % at 10 µM; 130,000 tested, 0.68% active; AID 775;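 active = inhibition above a set limit, placed 3 SD over the median of all compounds, cut at about 26% in these data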
#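 Measured by: optical density (absorbance) at 615 nm; System: modified budding yeast, DeaD strain; Medium: restrictive CSMM-D dextrose medium; Timing: 4 h preincubation then 48 h treatment at 30 °C.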
# RAM network inh: inhibitors of the yeast RAM network; 190,000 tested, 1.8% active; inhibition, % at 50 µM; S. cerevisiae dse1pr::URA3 reporter, 5-FOA growth OD615, 2 d; analog-sensitive cbk1-as2 kinase mutant strain;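 active = inhibition above a set limit, 3 SD over mean compound inhibition, cut at about 8.4% in these data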;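 also: inhibition rescues growth on 5-FOA so higher OD means more RAM inhibition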
# BB579 growth dn: reduces growth of yeast BB579 in restrictive medium; S. cerevisiae BB579 growth, OD615, 48 h; inhibition, % at 10 µM; 140,000 tested, 0.51% active; AID 804;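 active = inhibition above a set limit, 3 SD over the mean compound inhibition, cut at about 44% in these data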
#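 Assay system – yeast BB579 (DeaD) · Dosing – single compound dose of 10 µM, 0.25% DMSO final · Detection – OD615 turbidity measurement · Buffer or medium – CSMM-D restrictive synthetic medium containing dextrose (glucose) · Benchmarks – positive control amphotericin B 10 µg/mL · Incubation – 48 h exposure, 30 °C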
# SDO1 yeast rescue: sdo1-depleted yeast growth rescue | z-score at 10 µM | 140,000 tested, 0.21% active | AID 817 | S. cerevisiae sdo1-depleted JHY4D growth rescue, OD600 30 h; hits give high values; pdr5 snq2 efflux-pump mutant strain;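 active = z-score above 3 at both the 24 hr and the 30 hr optical density reads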
# Hits are given with their value; – = inactive; · = no result given.
SMILES,Yeast life ext,RAM network inh,BB579 growth dn,SDO1 yeast rescue
COc1ccc(-c2cc(C(F)(F)F)nc(NCc3cccs3)n2)cc1,–,–,–,–
CCn1c(/C=N/c2nc3ccccc3n2C)nc2ccccc21,34.5,–,–,–
Cc1oc(=O)c(NC(=O)c2ccccc2)cc1C(C)O (stereo not drawn),·,–,·,·
CCCN1C(=O)c2cccc3c(N4CCCCC4)ccc(c23)C1=O,–,–,–,–
CCOc1ccc(-n2c(SCC(=O)Nc3cc(C)on3)nnc2-c2c[nH]c3ccccc23)cc1,–,8.6,–,–
Oc1c(N=Nc2ccccn2)ccc2ccccc12,–,–,96,–
CC(C)Cc1nnc(NC(=O)CSc2ncn[nH]2)s1,·,–,–,–
Cc1ccc2nc(C)c(C(=O)N/N=C/c3ccccc3[N+](=O)[O-])cc2c1,–,–,–,–
CCOC(=O)C(C(=O)OCC)c1cc(Br)c2noc3c2c1C(=O)c1ccccc1-3,46.2,–,–,–
O=C(N/N=C/c1ccccc1Cl)c1nc2ccc([N+](=O)[O-])cc2c(=O)[nH]1,·,10.2,·,·
C=CCC1c2cccc(C(=O)O)c2C(=O)N1c1cccc(C)c1 (stereo not drawn),–,–,62,–
Cc1oc(-c2ccc3c(c2)OCCO3)cc1C(=O)NCC(=O)O,·,–,·,·
O=C(/C=C/c1ccccc1)CC(O)(c1ccccc1)C(F)(F)C(F)F (stereo not drawn),40.2,–,–,–
Cc1ccc(CC2CC(=O)N(CCc3ccc4c(c3)OCO4)C2=O)cc1 (stereo not drawn),–,–,–,–
COc1ccccc1/C=C(/C(=O)OCC(=O)NCc1ccccc1)c1ccccc1,–,10.2,–,–
C=CCN1C(=Nc2cccnc2)SCC1(O)c1ccc(C)cc1 (stereo not drawn),–,–,–,–
COc1ccccc1OCC(=O)O,–,–,–,–
COc1ccc(/C=C/C(=O)Nc2cc(C)nn2-c2nc3ccccc3n2Cc2cccc([N+](=O)[O-])c2)cc1,–,8.9,–,–
COc1ccc(NC(=O)C(NC(=O)c2ccc(=O)[nH]c2)c2ccccc2)cc1 (stereo not drawn),–,–,–,–
Cc1cc(SCC(=O)OCC(=O)NCc2ccc3c(c2)OCO3)c(C)cc1Br,–,11,–,–
CC(C)c1ccc(C2=C(O)c3ccccc3C(=O)C2=O)cc1,46.4,–,–,–
COc1ccc(N2CCN(c3oc(COc4ccccc4)nc3C#N)CC2)cc1,–,10,–,–
S=C(NCc1ccccc1)N1CCN(c2cccc(Cl)c2)CC1,·,8.5,·,·
COC(=O)/C(=C/Nc1ccccc1)[N+](=O)[O-],–,–,–,–
CCOC(=O)c1cc(CC)sc1NC(=O)c1ccc(N2C(=O)CCC2=O)cc1,–,–,–,–
SMILES,Yeast life ext,RAM network inh,BB579 growth dn,SDO1 yeast rescue
CCOC(=O)C1=NOC2COC3(CCN(c4ncccn4)CC3)OCC12 (stereo not drawn),·,–,·,·
CCCn1c2c(c(O)c(C(=O)Nc3ccc(OC)cc3)c1=O)CCCC2,–,9.2,–,–
COc1cc(/C=C/C(=O)N2CCCC2)cc(OC)c1OC,–,–,–,–
CCn1c(CNC(=O)COc2ccc(C(C)C)cc2)nnc1SCC(=O)Nc1ccc(F)cc1,–,10.0,–,–
Cc1cc(C)cc(-n2nnnc2SCC(=O)Nc2nc(-c3ccc(F)cc3)cs2)c1,–,–,–,–
CC1CC2=C(NC(=S)NC2c2ccc(F)cc2)/C(=C/c2ccc(F)cc2)C1 (stereo not drawn),–,–,–,–
Cc1ccc(C(=O)O/N=C/c2c(C(F)(F)F)nn(C)c2Sc2ccc(Cl)cc2)cc1,–,9.6,–,–
CCOC(=O)c1cc2sc(C)cc2n1CCCN1C(=O)c2ccccc2C1=O,–,10.7,–,–
Cc1cccc(NC(=O)CSc2nc3nc(C)cc(C)c3c(=O)[nH]2)c1,–,–,–,–
COc1ccc(S(=O)(=O)NCCOc2cccc3cccnc23)cc1OC,·,–,·,·
COc1ccc(C(=O)C(OC(=O)c2ccccc2Cl)c2ccccc2)cc1 (stereo not drawn),–,10.7,–,–
COc1ccc(CCn2c(C(C)C)nc3c(c(=O)c4ccccc4n3C)c2=O)cc1,27,8.9,–,–
COc1cc(/C=C/C(=O)C2C(=O)C=C(C)OC2=O)cc(OC)c1O (stereo not drawn),64,–,–,–
CCOc1nc(-c2ccccc2)ccc1-c1noc(-c2ccco2)n1,–,–,–,–
O/N=C1\CCCCc2ccccc21,–,–,–,–
COc1ccc(N(CC(=O)Nc2ccc3c(c2)OCCO3)S(=O)(=O)c2cccnc2)cc1,–,–,–,–
O=C(CCc1ccccc1)NNC(=S)NC(=O)c1ccccc1,–,–,69.1,–
COC(=O)c1ccc(Oc2nc(N3CCCCC3)nc(N3CCOCC3)n2)cc1,–,–,–,–
CCOc1[nH]n(-c2ccc(Cl)cc2)c(=O)c1C=Nc1ccc(Cl)cc1,–,–,–,–
CC(C)c1ccccc1NC(=O)C1CN(S(=O)(=O)c2ccccc2)CCN1S(=O)(=O)c1ccccc1 (stereo not drawn),–,8.6,–,–
O=C1NC(=O)/C(=C\c2ccc(OCc3cnc(Cl)s3)cc2)S1,·,–,·,·
CCOc1cc(/C=N/NC(N)=O)cc(Br)c1OCC(=O)Nc1ccccc1C,–,–,–,–
CCC(C(=O)OCC(=O)Nc1cc(Cl)cc(Cl)c1)c1ccccc1 (stereo not drawn),–,10.9,–,–
COc1ccc(NC(=O)CSc2nnc(CNC(=O)c3ccco3)o2)cc1,·,–,·,·
COc1ccc(N2CCN(c3oc(Cc4ccccc4)nc3C#N)CC2)cc1,–,11,–,–
SMILES,Yeast life ext,RAM network inh,BB579 growth dn,SDO1 yeast rescue
O=C(NC(=S)Nc1nc2c(s1)CSc1ccccc1-2)c1ccccc1,66,–,–,–
O=C(COC(=O)CNC(=O)C12CC3CC(CC(C3)C1)C2)Nc1ccccc1,–,–,–,–
CC(=O)N1CCC2(CC1)C(C#N)=C(N)OC1=C2C(=O)CC(C)(C)C1,–,–,–,–
CCCCOCC1CN(c2ccccc2)C(=O)CS1 (stereo not drawn),–,–,–,–
O=C(CCC(=O)c1ccc(Br)cc1)Nc1cccnc1,·,–,·,·
Cc1cccc(C)c1N=Cc1c(O)n(-c2nccs2)c(=O)c2ccccc12,33,–,–,–
O=C(C/C=N/OCc1ccc(Cl)cc1)c1cnc(-c2ccccc2)s1,–,11,–,–
Cc1c(NC(=S)NC(=O)C(C)(C)C)cccc1[N+](=O)[O-],–,–,–,–
O=c1c2sccc2n(Cc2ccc(F)cc2)c(=O)n1-c1ccc(F)cc1,–,10,–,–
Cc1cc(C)cc(NC(=O)CSc2nnc(-c3ccccc3Br)o2)c1,–,11,–,–
Cc1cccc(Nc2c([N+](=O)[O-])cc(C(=O)N3CC(=O)Nc4ccccc43)cc2[N+](=O)[O-])c1,·,9.5,·,·
Cc1ccc(C(=O)NNC(=S)NC(=O)c2ccc(Cl)cc2Cl)cc1,31,–,–,–
Cc1cccc(C(=O)NC(=S)NNC(=O)COc2ccc(Cl)cc2)c1,·,–,·,·
CCCN1C(=O)/C(=C/c2ccc(C)o2)SC1=Nc1ccc(OC)cc1,–,–,–,–
Cc1ccccc1NC(=O)C(=Cc1ccc(C(=O)O)cc1)C(=O)Nc1ccccc1C,·,11,·,·
COc1ccc(-n2nc(C(=O)NCc3ccco3)c3c4ccccc4n(C)c3c2=O)cc1Cl,–,9.8,–,–
COc1ccc(-c2cc(C(=O)Nc3ccccc3SC)no2)cc1OC,–,8.7,–,–
CN=C(C)c1c(O)c2ccccc2oc1=O,–,–,–,–
